Test results reported in the EternaBench riboswitch data.

Tested on: MS2 coat protein
Test: apparent Kd, MS2 coat protein; higher = weaker binding; RNA-MaP array
Procedure, shortened: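 Fluorescently labeled MS2 coat protein, from 1.5 nM to 3 μM, was incubated at room temperature with designed RNAs transcribed on an Illumina sequencing chip from sequenced DNA templates. Times ran from 0.8–1.5 h at the lowest concentrations to 10–20 min at the highest, in Tris-HCl pH 7.5 buffer with KCl, MgCl2, BSA, DTT, tRNA and Tween20, with or without input ligand. Each apparent Kd is the median of per-cluster binding-curve fits, and designs with fewer than 10 measured clusters were excluded.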

[1] = designed as: ON switch for flavin mononucleotide, no ligand
[2] = ligand present: flavin mononucleotide, designed as: ON switch for flavin mononucleotide
[3] = designed as: OFF switch for theophylline, no ligand
[4] = ligand present: theophylline, designed as: OFF switch for theophylline
[5] = designed as: OFF switch for flavin mononucleotide, no ligand
[6] = ligand present: flavin mononucleotide, designed as: OFF switch for flavin mononucleotide

| Sequence | apparent Kd [1] [nM] | apparent Kd [2] [nM] | apparent Kd [5] [nM] | apparent Kd [6] [nM] | further results |
| --- | --- | --- | --- | --- | --- |
| GGAAAACCUCGAGGAUAUAGCACAUGAGGAUCACCCAUGUACCAUAAGUGUUGACAAAAGAGAGACUAGAAGGCGAAUCAAACC | 13.1 | 11.6 |  |  |  |
| GGAACGAUCACUUCUUUAUCUAAGGCGGAUACCAGUCCUCGGUUUGACCCUUGGCAGCCGACAACAUGAGGAUCACCCAUGUUCU |  |  |  |  | apparent Kd [3]: 15.6 nM; apparent Kd [4]: 20.4 nM |
| GGAAUCGGAUUAGAGGAUAUCGAUCUGUUAACAUGAGGAUCACCCAUGUGGACGCUUCAUUCGAACGAGAAGGCUAGAUGGACACC | 23.8 | 16.8 |  |  |  |
| GGAGUGUGAGGAUAUGACGCGCCAGGCACACUUGAAUGCGCUCAGAAGGCACAUGAGGAUCACCCAUGUAAGCA |  |  | 8.29 | 13.3 |  |
| GGAUUGAUAGGAUAUACAUAGAUGUAGGAGCCUUCACUCCCACAUGAGGAUCACCCAUGUAGAAGGAUCAGUAA |  |  | 12.1 | 23.6 |  |
| GGGUUACUCUAUGAUACCAGUUCCAUGCCGAAACCUGUGUACAUGAGGAUCACCCAUGUGAACCCUUGGCAGCAUUAAUCAACUG |  |  |  |  | apparent Kd [3]: 97.5 nM; apparent Kd [4]: 258 nM |
| GGUCCAAUAGGAUAUACAUGAGGAUCACCCAUGUAAUGGAAGCUCGGGUUUUGGUACUGUAGAAGGAUUGGGAC |  |  | 25.8 | 40.9 |  |
| GUAAAACUGUAAGGAUAUGAUGAACUUUAACCCUCAGAAGGAACACCACAUGAGGAUCACCCAUGUUAGGAAAGCAACUUGUUG | 14.1 | 13.8 |  |  |  |
| GUAAACGCCACAGGAUAUUGGCAGAAUAAGGAGCAAGAAGGGUGGGAUAGAAUCACGUGAACAUGAGGAUCACCCAUGUGUGGA | 55.3 | 38 |  |  |  |
| GUACCGUAAACGGCCGCCACUGACAUGAGGAUCACCCAUGUGCUGGUGGUGCACAACCUCAGGUUCAGGACCGGGUUUCCGAGCU |  |  |  |  | apparent Kd (designed as: OFF switch for tryptophan, no ligand): 25.1 nM; apparent Kd (ligand present: tryptophan, designed as: OFF switch for tryptophan): 55 nM |
| GUACCUCAAGGAUAUGCCCGAUCUUACAUGAGGAUCACCCAUGUUGGCUCAGGGCUUAGGGCAGAAGGUGAGAAGU |  |  | 6.38 | 7.52 |  |
| GUACCUCCUCAGAAGGCGCGUAGAGCCGGCACAUGAGGAUCACCCAUGUCGAGGCGAAAUGCAGGCGAGGAUAUGAAGGGUUUC | 4.88 | 4.92 |  |  |  |
| GUCGCAUGAGGAUAUACAUGAGGAUCACCCAUGUAUCUACGCAUGGGAAGACACCAAUGUAGAAGGCAUCUCAA |  |  | 64.2 | 21.5 |  |
| GUCGGUGCAGGAUAUCGAGGCGCCAACAUGAGGAUCACCCAUGUGUGUGAUCGGGUGCACCGAGAAGGGCACUUGC |  |  | 110 | 345 |  |
| GUGAUGCCUUACACAUGAGGAUCACCCAUGUGGUGUAAGCGUAGAAGGUGAAUAUAUUCCAUAGUCAAGGAUAUACGAACAAUC |  |  | 12.2 | 11.5 |  |
| UAACAUGAGGAUCACCCAUGUAACCAUCUCCAAGUCGGUAGGCAGGAUAUGUACAUAAUGGAAGAACAGAAGGGCCGGUCCGAG | 31.1 | 9.9 |  |  |  |
| UAACGUAGCCGAGGAUAUAGUAGCGAUCAACAGAAACAUGAGGAUCACCCAUGUGCCACAAAAGACUAGAAGGCGGGCAACCCA | 15.4 | 11.2 |  |  |  |
| UAAGAAGUCCAGAAGGUAGCCCUACCGUACAGCUAAGGAUAUGGCUCACCGGUUUCAACAUGAGGAUCACCCAUGUCCUCCCGG | 55.9 | 36.3 |  |  |  |
| UAAGUUUUAGAGAAGGCCUGGAAUUGCUGUGCAGGAGGAUAUCUGGGACAUGAGGAUCACCCAUGUAGCCGCUAAGCGUAAGGG |  |  | 46.6 | 83.1 |  |
| UACAUGAGGAUCACCCAUGUUUAUUGGUAGAACGGAUAAUGGGAGGAUAUGAACCGAUCAGAUCAUCAGAAGGCCCUUAAUGGG | 29 | 20 |  |  |  |
| UACAUUAUAGAGAAGGAUUACUCACACAUGAGGAUCACCCAUGUGUCCAUCAUGGCUGUAGGUUAAUAGGAUAUCUUAGAAGUG |  |  | 64.1 | 155 |  |

| Sequence | apparent Kd [1] [nM] | apparent Kd [2] [nM] | apparent Kd [5] [nM] | apparent Kd [6] [nM] | further results |
| --- | --- | --- | --- | --- | --- |
| UACUCACAUGAGGAUCACCCAUGUUGUCUCAAGAUAGGAUAUGACUGGCUAUGCAUCGGUUCAGAAGGAUCUUCUA | 19.7 | 11.3 |  |  |  |
| UAGCGACAUGAGGAUCACCCAUGUCCCGGCUACUAAGGAUAUGCAGUGAUUGAAAGGAAGGCAGAAGGUAGUGCAG | 25.3 | 12.7 |  |  |  |
| UAGCGACAUGAGGAUCACCCAUGUGAGGAUAUGAAGUCUAUAACACAAGCUAAUGAAGACAGAAGGCACAUGAG |  |  | 66.8 | 59.3 |  |
| UAGUAACAUGAGGAUCACCCAUGUGAGGAUAUCUGGCUAGGCUAAAGCAGAGAAACCAAGAGAAGGCACGGGAU |  |  | 19.4 | 20.8 |  |
| UAUAAGGAAGGAUAUAGGCUGCAAAACAUGAGGAUCACCCAUGUGAACCGACGACGCCAACUAGAAGGUCCCUAUG |  |  | 13.5 | 12.9 |  |
| UAUCGGGCAGGAUAUACAUGCGAUUACACUCUUCGGAAAGUACAUGAGGAUCACCCAUGUAGAAGGGCCAAGUG |  |  | 10.4 | 11 |  |
| UCACAUGAGGAUCACCCAUGUAAAUCACACGACGGUGCUGUCAAGGAUAUGUUACGCUCAGGGCUACAGAAGGUGAUGGUCAAG | 52.7 | 25.2 |  |  |  |
| UCACUCUGCCGAGGAUAUGCUGGGUCUGACAUGAGGAUCACCCAUGUAACGGGCAGAGUGUUCCAGCAGAAGGCGGCCAGUACC | 42.5 | 44.6 |  |  |  |
| UCAUGAAAGUCAGGAUAUGGCCACAUGAGGAUCACCCAUGUUUGCUUUAUCGAGCGAAACUGAGACCAGAAGGGACGGACAUUC | 20.8 | 11.1 |  |  |  |
| UCCCUACCGUCGGCCGCCACUGGGUCAUACAGUUCGUAACUACAUGAGGAUCACCCAUGUGCAGCCAGGACCGGGACGCGCCUUG |  |  |  |  | apparent Kd (designed as: ON switch for tryptophan, no ligand): 177 nM; apparent Kd (ligand present: tryptophan, designed as: ON switch for tryptophan): 106 nM |
| UCGACAUCAGGAUAUACGAUGGAGUAGUUACGAGUAUCACGACAUGAGGAUCACCCAUGUAGAAGGGAUCGUCC |  |  | 21.4 | 17.7 |  |
| UCGAGUGGGCAGAAGGUGUCGGACUAUACAUGAGGAUCACCCAUGUGGAAACCUCCCGGUUUGAACAAGGAUAUGCCUCGUAAA | 95.6 | 71.4 |  |  |  |
| UCGAUGGUACCCGAUACCAGCAAUACAUCACAGACCUGAUACAUGAGGAUCACCCAUGUGUGCCCUUGGCAGCGGGUCCUGAAAA |  |  |  |  | apparent Kd [3]: 17.8 nM; apparent Kd [4]: 38.1 nM |
| UGAGAACAUGUCUUUAAGUUUACCUCUGAUACCAGAUUGAAAGGCAUCCCUUGGCAGCAGCAUACAUGAGGAUCACCCAUGUCCU |  |  |  |  | apparent Kd [3]: 111 nM; apparent Kd [4]: 138 nM |
| UGAGAAGUAGGAUAUAAGUACACCUACAUGAGGAUCACCCAUGUACCUAACGUAGCCGAUUUAGAAGGACUGUCAA |  |  | 58.7 | 35.5 |  |
| UGAUGUAACAGAGGAUAUCACUCAAAUGCGGGCAUGUCGCACAUGUACAUGAGGAUCACCCAUGUUGAGAAGGCUGUGGUGCAA | 145 | 47.5 |  |  |  |
| UGCCUCCAGCGAGGAUAUAUGUAGAGAUACACCAUAGAAGGCGCUGUAGUGGAACAUGAGGAUCACCCAUGUGACCUCGCCCGG |  |  | 13.2 | 17.6 |  |
| UGGCUUGAAGGAUAUACAUGAGGAUCACCCAUGUAUCGCUAAAAGAGAAAUCCAUAAUGUAGAAGGUCAUCCCA |  |  | 8.91 | 12 |  |
| UGGGAUAGCCAGAAGGUGGAAGCAACAACUGUCCAAGGAUAUGGUUGUUAUAAGGCAUCACACAUGAGGAUCACCCAUGUUAAU | 83.2 | 35.2 |  |  |  |
| UGGGUCCGAUCAGGAUAUUAGCUACCGGAGUAUGACUGGUACUACAUGAGGAUCACCCAUGUUGCUAAGAAGGGAUGAACUGAA | 97.4 | 26.6 |  |  |  |
| UGGGUUACCUCAGGAUAUCGCCUUGUACAUGAGGAUCACCCAUGUAGUAUCGGCCGUGUGUGCAUCGAGAAGGGAGUAACCUUC |  |  | 75.2 | 53.5 |  |
